Measurements from different studies.
Compare with care: the assays were run in different laboratories.
Observed: enzyme activity
ABL1: Tyrosine-protein kinase ABL1 (ABL1, Homo sapiens, UniProt P00519)

| SMILES | target | assay | conditions | remaining activity [%] |
| --- | --- | --- | --- | --- |
| Cc1cnc(NC2CCOCC2)nc1-n1cnc(C(=O)NC(CN)c2cc(F)cc(Cl)c2)c1 (stereo not drawn) | ABL1 | inhibitor, radiometric | 1 µM | 103 |
| Cc1ccc(NC(=O)c2ccc(C)c(C(F)(F)F)c2)cc1C#Cc1nn(C2CCC(O)CC2)c2ncnc(N)c12 (stereo not drawn) | Tyrosine-protein kinase ABL1 (ABL1, Homo sapiens, UniProt P00519, Q252H) | – | 10 µM | 2 |
| COc1cc(Nc2cnc(C#N)c(O[C@H](C)CN(C)C)n2)ncc1-c1cnn(C)c1 | ABL1 | inhibitor, radiometric | 1 µM | 83 |
| Cc1[nH]c(/C=C2\C(=O)Nc3ccc(F)cc32)c(C)c1C(=O)N[C@H]1CCN(C(=O)N(C)C)C1 | ABL1 | inhibitor | 1 µM | 107 |
| CC(C)(C)c1nc2c(s1)c1nc(N)ncc1c1ccc(NS(=O)(=O)c3c(F)cccc3F)c(F)c12 | ABL1 | inhibitor, radiometric | 1 µM | 93 |
| CCCOc1ccc(OC)c(F)c1C(=O)c1ccc(C(=O)N[C@@H]2CNC[C@H]2NC(=O)c2ccc3[nH]ncc3c2)cc1 | ABL1 | inhibitor | 10 µM | 80 |
| Cc1sc(C(=O)NC2COC2)cc1-n1cc(NC(=O)Nc2c(F)cccc2Cl)cn1 | ABL1 | inhibitor | 10 µM | 102 |
| COc1cc(Cl)c(C(=O)N[C@@H](CN[C@H]2CC[C@@H](N)CC2)Cc2ccc(C#N)cc2)cc1-c1ccc(CN[C@H](C)c2ccc(C)cc2)o1 | ABL1 | inhibitor | 1 µM | 96 |
| CCN(CC)c1ccc(C2=NNC(=O)CC2C)cc1[N+](=O)[O-] (stereo not drawn) | ABL1 | inhibitor | 10 µM | 87 |
